Data set [1] relates to phosphorylation of IKK Ser176/180 and total IκB levels. In words: Western blot of NF-κB pathway in TNF-α stimulated UACC903 cells. The following applies: 10 μM, 1 hour prior to TNF-α stimulation (20 ng/ml). It counts as cell-based, human.
Data set [2] deals with T1, CHUK (IKK alpha) (Homo sapiens, UniProt O15111).
T1 sequence (O15111 1-745): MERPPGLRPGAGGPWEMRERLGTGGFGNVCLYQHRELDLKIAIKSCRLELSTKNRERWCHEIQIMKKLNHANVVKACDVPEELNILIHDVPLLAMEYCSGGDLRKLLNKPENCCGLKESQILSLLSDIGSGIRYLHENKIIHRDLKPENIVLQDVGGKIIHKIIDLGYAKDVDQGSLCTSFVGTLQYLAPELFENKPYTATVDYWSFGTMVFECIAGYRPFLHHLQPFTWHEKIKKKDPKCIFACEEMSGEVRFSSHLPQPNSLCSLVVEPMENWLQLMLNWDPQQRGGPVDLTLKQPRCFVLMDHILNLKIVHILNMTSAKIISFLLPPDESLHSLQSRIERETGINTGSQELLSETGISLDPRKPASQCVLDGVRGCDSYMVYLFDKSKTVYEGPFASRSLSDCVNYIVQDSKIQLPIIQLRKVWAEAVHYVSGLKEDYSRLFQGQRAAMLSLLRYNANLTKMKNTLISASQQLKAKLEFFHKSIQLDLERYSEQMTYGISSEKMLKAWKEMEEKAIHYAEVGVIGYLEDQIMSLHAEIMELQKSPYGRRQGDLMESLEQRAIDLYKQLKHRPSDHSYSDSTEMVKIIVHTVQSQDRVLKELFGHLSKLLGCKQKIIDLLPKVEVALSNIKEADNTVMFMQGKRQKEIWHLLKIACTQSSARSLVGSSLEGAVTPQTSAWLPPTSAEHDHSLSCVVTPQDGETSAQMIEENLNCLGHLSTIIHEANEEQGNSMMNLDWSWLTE
The data set is described as follows: IKKα. It counts as biochemical. The method in brief: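 ADAPTA ADP-detection format. Detection mix added EDTA (stop), europium-labelled anti-ADP antibody and Alexa Fluor 647 ADP tracer; ADP formation was taken from the emission ratio. Where noted, IC50 was predicted from % inhibition at 1 μM test compound, mean of two experiments.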

Data set [3] deals with AKT3 (PKB gamma) (Homo sapiens, UniProt Q9Y243). In words: AKT3 in vitro kinase assay. It counts as biochemical. The method in brief: (§1)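 Z′-LYTE assay. Enzyme per 10 μL reaction: AKT1 0.34–7.65 ng, AKT2 1–40 ng, or AKT3 0.56–8.3 ng. Reaction contained 2 μM Ser/Thr 06 peptide, ATP at Km, 50 mM HEPES pH 7.5, 0.01% BRIJ-35, 10 mM MgCl2 and 1 mM EGTA. After 1 h, Development Reagent A (1:2048) protease cleaved non-phosphorylated peptide. Read-out was the coumarin 445 nm/fluorescein 520 nm emission ratio; curves were fitted.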
AKT3 (PKB gamma), sequence (Q9Y243 whole entry): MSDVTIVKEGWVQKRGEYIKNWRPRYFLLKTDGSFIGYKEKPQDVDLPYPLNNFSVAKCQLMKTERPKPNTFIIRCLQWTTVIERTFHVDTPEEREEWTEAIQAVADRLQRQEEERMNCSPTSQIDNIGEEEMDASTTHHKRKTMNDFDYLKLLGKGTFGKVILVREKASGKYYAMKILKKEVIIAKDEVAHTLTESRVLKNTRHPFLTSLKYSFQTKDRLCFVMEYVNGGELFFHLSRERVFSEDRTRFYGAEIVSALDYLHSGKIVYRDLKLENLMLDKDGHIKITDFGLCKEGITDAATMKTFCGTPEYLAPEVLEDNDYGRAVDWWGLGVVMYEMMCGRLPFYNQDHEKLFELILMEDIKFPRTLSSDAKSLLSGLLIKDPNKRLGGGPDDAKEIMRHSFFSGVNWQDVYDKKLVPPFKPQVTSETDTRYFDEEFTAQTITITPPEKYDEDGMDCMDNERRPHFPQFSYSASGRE

In data set [4] the target is AKT1 (PKB alpha) (Homo sapiens, UniProt P31749). The data set is described as follows: AKT1 in vitro kinase assay. It counts as biochemical. The essentials:
as §1

In data set [5] the test system is AKT levels and phosphorylation of its substrate PRAS40. In words: Western blot of AKT pathway in melanoma UACC903 cells. It counts as cell-based, human. As to conditions: 4 hours. Background: Immunoblotting shows a protein as a band on a membrane.
Data set [6] concerns the target AKT2 (PKB beta) (Homo sapiens, UniProt P31751). In words: AKT2 in vitro kinase assay. It counts as biochemical. The essentials:
as §1

The nature of data set [7]: in vitro microsomal stability. It counts as in vitro ADME.
Data set [8] has as its system 21 protein kinases including SPHK1, SPHK2, FES and AURKB. In words: in vitro selectivity against 21 protein kinases. The following applies: 21 protein kinases previously inhibited by compound 1. It counts as biochemical.
In data set [9] the test system is Human UACC903 melanoma cells xenograft. The data set is described as follows: in vivo melanoma xenograft study. The following applies: oral gavage twice a week, 10 mg/kg and 25 mg/kg, single agent, nude mice.
Data set [10] addresses T2, IKBKB (IKK beta) (Homo sapiens, UniProt O14920).
T2 sequence (O14920 1-756): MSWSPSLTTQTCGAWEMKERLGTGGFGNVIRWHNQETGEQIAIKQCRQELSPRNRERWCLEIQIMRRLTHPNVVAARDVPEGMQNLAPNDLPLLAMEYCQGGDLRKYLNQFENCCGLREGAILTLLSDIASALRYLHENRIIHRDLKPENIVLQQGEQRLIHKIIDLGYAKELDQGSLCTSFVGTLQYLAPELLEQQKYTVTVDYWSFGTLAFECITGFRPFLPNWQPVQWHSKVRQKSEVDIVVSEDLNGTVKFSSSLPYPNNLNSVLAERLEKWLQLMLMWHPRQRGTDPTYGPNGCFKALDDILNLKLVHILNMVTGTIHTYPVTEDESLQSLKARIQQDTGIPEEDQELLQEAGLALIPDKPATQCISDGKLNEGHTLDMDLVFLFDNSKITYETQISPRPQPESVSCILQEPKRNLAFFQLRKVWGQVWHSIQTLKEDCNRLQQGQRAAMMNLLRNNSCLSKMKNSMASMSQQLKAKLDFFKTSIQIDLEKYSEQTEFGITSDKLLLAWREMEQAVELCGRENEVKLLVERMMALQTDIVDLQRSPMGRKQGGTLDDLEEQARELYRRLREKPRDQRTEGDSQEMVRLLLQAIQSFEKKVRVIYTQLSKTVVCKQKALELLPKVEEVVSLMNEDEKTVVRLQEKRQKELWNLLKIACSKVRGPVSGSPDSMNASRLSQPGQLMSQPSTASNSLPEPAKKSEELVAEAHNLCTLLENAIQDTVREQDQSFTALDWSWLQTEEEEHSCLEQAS
The data set is described as follows: IKKβ. It counts as biochemical. The method in brief: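 Z′-LYTE format. Development used Reagent B (1:64) protease; read-out was the coumarin 445 nm/fluorescein 520 nm emission ratio. Where noted, IC50 was predicted from % inhibition at 10 μM test compound, mean of two experiments.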

The nature of data set [11]: in vitro plasma stability. It counts as in vitro ADME.
For data set [12], the system named is UACC903 xenograft tumor sections. In words: TUNEL and IκB immunohistochemistry of xenograft tumor sections. It counts as in vivo, nude mice. The following applies: tumors from treated mice vs vehicle, after 28 days. The method in brief: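 Female nude mice (6–7 weeks) received 1×10^6 UACC903 cells in PBS subcutaneously in the flank. After 4 weeks, tumours were fixed, paraffin-sectioned, immunostained (DAB, haematoxylin) or TUNEL-stained, then scanned. Scores: TUNEL-positive nuclei/area and IκB immunoscore/area; error bars SEM.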

pIC50: −log10 of the molar value.

AKT2 (PKB beta), sequence (P31751 whole entry): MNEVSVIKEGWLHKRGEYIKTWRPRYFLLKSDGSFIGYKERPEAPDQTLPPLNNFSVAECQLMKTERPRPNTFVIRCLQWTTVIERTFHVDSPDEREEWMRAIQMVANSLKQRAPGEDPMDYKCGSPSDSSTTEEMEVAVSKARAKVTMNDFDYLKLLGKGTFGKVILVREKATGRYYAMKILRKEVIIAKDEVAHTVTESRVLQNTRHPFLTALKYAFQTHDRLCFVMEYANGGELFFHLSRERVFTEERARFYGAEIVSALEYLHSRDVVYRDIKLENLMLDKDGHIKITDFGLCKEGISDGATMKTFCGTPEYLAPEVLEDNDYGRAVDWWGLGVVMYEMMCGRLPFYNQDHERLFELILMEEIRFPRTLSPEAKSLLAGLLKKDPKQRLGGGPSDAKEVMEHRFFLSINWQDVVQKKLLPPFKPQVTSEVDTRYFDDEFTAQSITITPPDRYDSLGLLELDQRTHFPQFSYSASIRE
AKT1 (PKB alpha), sequence (P31749 whole entry): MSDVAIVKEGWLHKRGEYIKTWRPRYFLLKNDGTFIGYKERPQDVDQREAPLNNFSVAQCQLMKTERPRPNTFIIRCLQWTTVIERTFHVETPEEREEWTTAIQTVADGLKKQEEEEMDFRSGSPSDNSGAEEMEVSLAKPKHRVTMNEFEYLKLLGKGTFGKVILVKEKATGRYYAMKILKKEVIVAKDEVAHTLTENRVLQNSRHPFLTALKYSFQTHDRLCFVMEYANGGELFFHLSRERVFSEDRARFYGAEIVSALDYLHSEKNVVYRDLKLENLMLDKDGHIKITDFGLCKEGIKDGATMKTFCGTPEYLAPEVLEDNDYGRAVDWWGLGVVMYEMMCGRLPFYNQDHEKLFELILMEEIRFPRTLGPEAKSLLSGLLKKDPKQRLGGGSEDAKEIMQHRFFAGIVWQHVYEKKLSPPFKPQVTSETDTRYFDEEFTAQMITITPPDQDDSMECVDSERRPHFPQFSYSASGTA

On to `O=C(/C=C/c1nc2cc(F)ccc2[nH]1)c1c(-c2ccccc2)c2cc(Cl)ccc2[nH]c1=O` [compound 42, (E)-6-chloro-3-(3-(5-fluoro-1H-benzo[d]imidazol-2-yl)acryloyl)-4-phenylquinolin-2(1H)-one], for which the “inhibition of phosphorylation of IKK Ser176/180 and total IκB levels” value in data set [1] was “effectively inhibited”. The pIC50 (in general, the negative decadic logarithm of the IC50, by convention in mol/L) was 5.22 in data set [2]; 5.19 in data set [3]; 5.30 in data set [4]; 5.46 in [6]; 5.72 in [10]. Moreover, the “inhibition of AKT levels and PRAS40 phosphorylation” value in data set [5] was “effectively inhibited”. Also, in data set [7], the microsomal stability entry was “favorable”. The “IC50 values against all the selected kinases (in words)” value in data set [8] is “low micromolar range”. Further, the “tumor growth in xenograft” value in data set [9] is reported as “Remarkable tumor growth/suppression”. Also, in [11], the plasma stability result was “favorable”. In data set [12], the “IκB expression in tumors” value is on record as “higher IκB expression”. Besides, the “apoptosis in tumors (TUNEL staining)” value in [12] is listed as “higher levels of apoptosis”.

For the origin of these results see paper PMC3966491 (Chemical biology & drug design, 2013).
